Bioassay records as filed in PubChem.
Sampled rows, rich in hits. Any-hit rate of the full collection: about 3.7%.
OX1R antag-1: human HCRTR1 antagonism; O43613; inhibition, % at 5 µM; CHO/OX1R cells, Fluo-8 calcium fluorescence, orexin A; actives 0.43% (n = 330,000);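 active = inhibition above its plate's threshold, mean inhibition of all tested compounds on the plate plus 3 SD, cut at about 37% in these data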;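 also: 0% = orexin A challenge wells and 100% = SB-334867-A antagonist wells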
Target sequence (O43613 whole entry, looked up): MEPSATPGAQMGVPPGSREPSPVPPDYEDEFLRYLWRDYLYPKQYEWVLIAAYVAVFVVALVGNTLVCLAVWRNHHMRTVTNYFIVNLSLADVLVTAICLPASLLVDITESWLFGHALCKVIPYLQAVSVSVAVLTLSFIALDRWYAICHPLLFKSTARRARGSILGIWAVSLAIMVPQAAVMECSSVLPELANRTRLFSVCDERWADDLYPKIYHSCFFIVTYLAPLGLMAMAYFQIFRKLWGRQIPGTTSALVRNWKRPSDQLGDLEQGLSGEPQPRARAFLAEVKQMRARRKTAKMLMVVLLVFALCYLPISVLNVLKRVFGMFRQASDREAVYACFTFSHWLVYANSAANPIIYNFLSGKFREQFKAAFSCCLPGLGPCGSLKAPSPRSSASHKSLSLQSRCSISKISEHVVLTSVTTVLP
EP2 modulator: modulates human prostaglandin E2 receptor EP2 signaling; AID 940; actives 0.83% (n = 260,000); induction, % at 25 µM; EP2-expressing cells, cAMP HTRF FRET, PGE2 co-stimulation;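 active = compounds whose cAMP rise, as percent of the full-agonist control response, exceeds 60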;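 also: rat C6 glioma line stably carrying human EP2 under a CMV promoter; the protocol text gives 20 µM as final concentration; 100% = response of wells given 1 µM PGE2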
EP2 antag: blocks the human prostaglandin E2 receptor EP2. actives 0.52% (n = 260,000). inhibition, % at 25 µM. P43116. C6 glioma cells expressing human EP2, cAMP TR-FRET; cells stimulated with saturating PGE2;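 active = percent inhibition above 40 after rounding to a whole number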;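 also: rat C6 glioma host cells with rolipram phosphodiesterase inhibitor present; the protocol text gives 20 µM as final concentration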
CHO parental Ca: counter-screen: ATP calcium response change in parental CHO cells | parental CHO-K1, ATP-induced calcium, Fluo-8 fluorescence | inhibition, % at 5.6 µM | actives 0.63% (n = 330,000) | AID 463079;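 active = inhibition above that plate's mean sample inhibition plus 3 SD, cut at about 26% in these data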;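 also: 0% = ATP-challenged DMSO wells and 100% = DMSO wells without ATP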
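Measured by: calcium-sensitive Fluo-8 fluorescence / Test system: CHO parental line / Controls: ATP-challenged DMSO wells low, unchallenged DMSO wells high / Measure: % inhibition / Compound: single nominal dose of 5.6 µM per compound / Replicates: single well per compound, no replicates / Reagent: ATP as calcium-mobilizing challenge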
OX1R antag-2: antagonists of human orexin 1 receptor (OX1R); O43613; OX1R-expressing cells, FRET antagonist read-out; inhibition, % at 6.6 µM; actives 1.8% (n = 330,000); AID 485270; in the data active = inhibition mostly above about 38%, no sharp cut-off; inactive = mostly below about 40%;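 also: 0% = agonist challenge alone and 100% = reference antagonist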
GPR7 antag: antagonists of human GPR7 (neuropeptides B/W receptor 1) | AID 1861 | GPR7-expressing cells, fluorescence antagonist assay | actives 1.1% (n = 290,000) | P48145 | inhibition, % at 4.4 µM; in the data active = inhibition above about 16%, passing the limit was not always enough;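 also: cells stimulated with the agonist NPW; 0% = agonist with vehicle and 100% = vehicle without agonist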
Target sequence (P48145 whole entry, looked up): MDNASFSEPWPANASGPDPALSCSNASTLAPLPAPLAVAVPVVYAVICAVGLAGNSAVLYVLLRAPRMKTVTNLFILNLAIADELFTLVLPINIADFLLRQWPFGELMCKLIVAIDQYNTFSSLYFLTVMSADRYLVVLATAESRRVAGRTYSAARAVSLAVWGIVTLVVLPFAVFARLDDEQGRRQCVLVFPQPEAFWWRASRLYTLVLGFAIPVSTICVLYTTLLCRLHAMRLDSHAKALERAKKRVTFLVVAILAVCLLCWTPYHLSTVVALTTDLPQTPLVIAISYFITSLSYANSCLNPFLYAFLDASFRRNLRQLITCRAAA
OX1R HTRF confirm: confirmation of human orexin 1 receptor antagonists, HTRF format | inhibition, % at 6.6 µM | OX1R-expressing cells, HTRF antagonist assay | actives 49% (n = 1,800) | shares compounds with OX1R antag-2; in the data active = inhibition above about 55%;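 also: CHO cells expressing OX1R stimulated with orexin A at about EC80; 0% = agonist challenge alone and 100% = reference antagonist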
CHO-K1 HTRF cnt: counter-screen for OX1R antagonists: effect in parental CHO-K1 cells; shares compounds with OX1R antag-2; HTRF counterscreen; inhibition, % at 6.6 µM; actives 48% (n = 1,800); in the data active = inhibition above about 17%;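 also: 0% = agonist challenge with vehicle and 100% = vehicle alone without agonist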
An asterisk follows results filed as active; . = no result shown; + = active, no number.

SMILES	OX1R antag-1	EP2 modulator	EP2 antag	CHO parental Ca	OX1R antag-2	GPR7 antag	OX1R HTRF confirm	CHO-K1 HTRF cnt
O=Cc1c(Sc2ccccn2)nc2ccccn2c1=O	-11.0	9.8	9.9	-4.9	95.5*	-10.9	37.0	44.6*
Cc1nc(-c2ccc(C(=O)Nc3ccc(O)cc3)cc2)cs1	.	-54.4	9.8	.	.	.	.	.
Cc1cccn2c(=O)c3cc(C#N)c(=N)n(CCCN4CCOCC4)c3nc12	-67.3	.	7.5	-15.9	143.7*	-11.8	39.8	64.5*
CC(=O)Nc1ccc2c(c1)ncn2-c1ccccc1	9.1	18.0	12.8	-4.9	5.7	-2.8	.	.
Cc1nc(-c2ccc(C(=O)Nc3cccc(Br)c3)cc2)cs1	10.8	-31.5	7.8	-3.4	88.5*	11.5	53.8	3.9
CC(C)CN(C(=O)CCNC(=O)c1ccc([N+](=O)[O-])cc1)C1CCS(=O)(=O)C1 (stereo unspecified)	-12.3	.	.	-12.6	35.1	.	.	.
O=C(O)CCC(=O)Nc1nc2nc(-c3ccccc3)cc(-c3ccccc3)n2n1	-11.2	8.8	.	-15.5	109.2*	9.1	25.2	14.8
O=C(Nc1cccnc1)c1ccccc1Cl	-15.2	.	.	-17.5	-7.3	-5.6	.	.
COc1ccccc1C(=O)n1nc(-c2ccco2)nc1SC	1.6	52.0	4.6	11.5	12.9	-16.4	.	.
O=C(c1ncoc1-c1ccccc1F)N1CCN(c2nc3ccccc3s2)CC1	.	-40.4	7.0	.	.	.	.	.
CSC1=N/C(=C/c2ccc(-n3cncn3)cc2)C(=O)N1	-11.1	8.4	6.7	-3.5	85.6*	-7.7	35.4	25.1*
O=C(O)c1cccc2c1C(=O)c1cccc3snc-2c13	-5.3	-16.0	14.9	-11.1	88.1*	-14.6	54.8*	78.3*
COc1ccc(C(NC(=O)c2cc(OC)ccc2OC)c2ccccc2)cc1 (stereo unspecified)	-5.3	.	.	-0.3	14.7	-4.5	.	.
Cc1c(C(=O)N/N=C/c2cccnc2)sc(=S)n1C	15.9	8.8	4.2	-1.7	59.5	-1.6	.	.
O=C(c1ccco1)N1CCN(C(=O)C2CCN(S(=O)(=O)c3cccc4nsnc34)CC2)CC1	-10.0	.	14.3	-3.5	100.3*	0.2	30.3	46.8*
Cc1nn(CC(=O)N2CCCC2)c(=O)c2nn(-c3ccccc3)c(C)c12	-23.1	.	.	-5.0	-3.6	-2.3	.	.
O=C1c2ccccc2C(=O)c2[nH]c(=O)[nH]c21	-14.1	.	.	-7.4	82.3*	-11.4	70.6*	108.6*
COc1ccc(-c2coc3cc(OC(=O)N4CCOCC4)ccc3c2=O)cc1	-18.0	4.4	11.6	-1.8	12.6	-7.9	.	.
O=C(NNC(=O)c1sccc1-n1cccc1)c1ccccc1	-7.4	14.0	20.9	-16.6	21.2	6.6	.	.
O=C(Cn1cccc1C(=O)c1ccccc1)NCCC1=CCCCC1	-35.8	26.5	8.6	-14.7	97.6*	-9.8	22.6	2.3
Cc1ccc(C(=O)NC(C)c2nc3ccccc3n2CC(=O)Nc2c(C)cc(C)cc2C)cc1 (stereo unspecified)	-28.9	6.5	6.8	-13.2	6.4	-11.8	.	.
CC(C)C(=O)c1ccc(O)c(O)c1	5.8	11.4	6.3	0.2	3.4	8.0	.	.
O=C(c1ccc([N+](=O)[O-])cc1[N+](=O)[O-])N1CCCC1	-14.9	-2.9	1.4	0.6	111.9*	-4.0	41.0	45.9*
C[C@@H](NC(=O)C1(c2ccccc2)CCN(C(=O)OC(C)(C)C)CC1)C(=O)N[C@@H](C(=O)O)c1ccccc1	-14.2	.	.	-5.6	86.5*	-4.3	12.9	10.1
CCOC(=O)c1c(-c2ccc(OC)cc2)csc1NC(=O)CCN1CCOCC1	-16.5	56.2	6.6	-8.4	26.0	-19.4	.	.
SMILES	OX1R antag-1	EP2 modulator	EP2 antag	CHO parental Ca	OX1R antag-2	GPR7 antag	OX1R HTRF confirm	CHO-K1 HTRF cnt
CN1C2=CC=CC=CC2=[N+](C)C12C=CC(=[N+]([O-])[O-])C=C2[N+](=O)[O-] (stereo unspecified)	-12.8	-14.1	2.6	-8.8	143.8*	-7.1	67.8*	89.7*
Cc1nc2c3ccccc3nc(NNC(=O)CCC(=O)N3CCN(c4ccccc4)CC3)n2n1	-21.9	.	.	-20.9	10.4	-7.9	.	.
COc1ccc(-n2c(C)cc(/C=N/Nc3nnc(C)n3N)c2C)cc1	-12.7	-8.8	7.9	-15.9	108.2*	-12.1	21.8	13.8
CC(C)(C)NC(=O)c1cnn2c1NC(c1ccc(F)cc1)CC2C(F)(F)F (stereo unspecified)	-26.4	14.7	12.1	-15.6	-4.5	-9.1	.	.
COc1cccc2cc(-c3nc4ccccc4o3)c(=O)oc12	0.1	-31.6	12.2	-21.7	123.2*	0.3	24.5	18.1*
O=C(NC1CCCC1)C(c1cccnc1)N(C(=O)c1ccco1)c1ccc(F)cc1 (stereo unspecified)	-27.0	.	.	-23.5	20.4	-8.2	.	.
Cc1ccc(C)c(S(=O)(=O)NCCOc2nc(NC(C)C)nc(NC(C)C)n2)c1	-17.1	-19.9	25.6	-20.8	27.9	-2.0	.	.
CCCn1c(SCc2ccc(Cl)cc2)nc2c1c(=O)[nH]c(=O)n2C	-8.8	47.8	4.4	-24.9	18.3	-14.4	.	.
CC1(C)Cc2ccccc2C2=NNC(=O)C2=N1	-6.5	-53.9	9.6	1.4	116.8*	-11.1	54.0	77.5*
Cc1n[nH]c(C)c1N1C(=O)c2cccc3c(Br)ccc(c23)C1=O	-4.4	-7.7	27.6	1.6	79.7*	-5.7	41.8	40.0*
CCN1C(=O)[C@@H]2[C@@H](c3ccc(-c4ccc(F)cc4)c(OC)c3)N3CCCC[C@@]3(C(=O)OC)[C@@H]2C1=O	-6.0	.	.	-40.8	82.1*	.	41.8	-3.5
Cc1cc(C(C)(C)C)ccc1OCCCCN1CCCC1	-14.5	-43.6	2.5	-2.6	-13.3	-2.2	.	.
CCOC(=O)c1sc(NC(=O)CCCCCN2C(=O)c3cccc4cccc(c34)C2=O)nc1C	.	7.9	2.5	.	.	-3.5	.	.
COc1ccc(-c2ccc(SCC(=O)N3CC(=O)Nc4ccccc43)nn2)cc1	-17.8	.	.	-4.7	97.3*	-9.5	19.5	5.9
O=C(CN1CCN(c2ccccn2)CC1)Nc1cc(F)ccc1F	-21.9	.	.	-5.8	0.4	10.2	.	.
CN1C(=O)N(C)c2cccc3cccc1c23	-23.9	.	.	-5.8	0.5	5.6	.	.
CCCC(=O)N(Cc1cc2ccccc2[nH]c1=O)c1ccccc1OC	-10.7	4.5	6.5	-11.5	41.4	-19.0	.	.
CCN(CC)CCCN1C(=O)C(=O)/C(=C(/O)c2ccc(C)cc2)C1c1ccccn1 (stereo unspecified)	-24.4	-3.5	23.4	2.1	76.0	-7.3	.	.
Cn1c(N=NC(=O)c2ccccc2)c(O)c2ccccc21	-15.3	-7.5	11.9	-23.2	137.1*	1.4	97.6*	51.6*
COc1ccc(/C(O)=C2/C(=O)C(=O)N(CCN3CCOCC3)C2c2ccccn2)cc1OC (stereo unspecified)	-9.7	31.1	14.3	-9.8	134.7*	-9.6	29.0	28.5*
